Data set [1] is described as follows: Induction of nitric oxide scavenging activity assessed as nitrite level at 10 uM at room temperature after 60 mins by Griess assay in presence of light and SNP. Particulars: 1 h. The class given is physicochemical. A digest of the protocol:
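Sodium nitroprusside 2.5 mM in PBS incubated alone or with compound (10 µM) in light at room temperature for 60 min. Nitrite then measured by Griess reaction. 1400 W (10 µM) as comparator.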
In general terms: Griess reagent forms a coloured azo dye with nitrite.

In data set [2] the test system is RAW264.7. As to the kind of experiment: Antiinflammatory activity in mouse RAW264.7 cells assessed as inhibition of LPS-induced iNOS expression incubated for 2 hrs prior to LPS challenge measured after 24 hrs by Western blot analysis. The class given is functional, cell-based. In outline: (§1)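 Cells at 5 × 10^5/well, pretreated 2 h, then LPS 0.1 µg/mL for 24 h. Lysed in RIPA and protein assayed by Bradford. 20–50 µg separated on 8–15% SDS-PAGE and blotted to PVDF. Probed for murine iNOS or COX-2, HRP secondary, ECL detection, densitometry. Means + S.D. of 3 experiments in triplicate.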
(Immunoblotting shows a protein as a band on a membrane.)

For data set [3], the system named is RAW264.7. As to the kind of experiment: Antiinflammatory activity in mouse RAW264.7 cells assessed as inhibition of LPS-induced nitric oxide production after 24 hrs by Griess assay. The format is functional, cell-based. The settings on record: RAW264.7, 24 h. A digest of the protocol:
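Nitrite in medium read by Griess reagent (1% sulfanilamide, 0.1% naphthylethylenediamine in 5% phosphoric acid) mixed 1:1 with medium for 5 min. Absorbance at 550 nm, quantified against a sodium nitrite standard in culture medium.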

Data set [4] concerns the target T1, MAP kinase p38 (Mus musculus) (UniProt P47811+O08911+Q9WUI1+Q9Z1B7). The experiment in a line: Inhibition of p38 MAPK phosphorylation in LPS-induced mouse RAW264.7 cells incubated for 2 hrs prior to LPS challenge measured after 24 hrs by Western blot analysis. The format is cell-based. In outline:
(§2)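 Cells at 5 × 10^5/well, pretreated 2 h, then LPS 0.1 µg/mL for 24 h. 15 µg lysate protein run on 8% SDS-PAGE. p38 and p-p38 detected by Western blot with densitometry. Relative density = p-p38/β-actin. Means + S.D. of 3 experiments in triplicate.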

Data set [5] relates to RAW264.7. The experiment in a line: Antiinflammatory activity in mouse RAW264.7 cells assessed as downregulation of LPS-induced TNFalpha expression incubated for 2 hrs prior to LPS challenge measured after 24 hrs by ELISA. The format is functional, cell-based. A digest of the protocol: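 Cells seeded 5 × 10^5/well, pretreated 2 h with compound (0.5, 1.0, 2.0 or 5.0 µM), then LPS 0.1 µg/mL for 24 h. TNF-α measured in culture medium by ELISA kit. Means + S.D. of 3 separate experiments in triplicate.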
(In general: In an ELISA, binding on a coated surface is turned into a signal by an enzyme label.)

The test system of data set [6] is RAW264.7. The experiment in a line: Cytotoxicity against mouse RAW264.7 cells assessed as cell viability after 24 hrs by MTS assay. The format is cell-based. The settings on record: RAW264.7, 24 h. A digest of the protocol: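 Cells seeded 5 × 10^4/well and exposed 24 h. MTS added, 1 h at 37 °C, absorbance read at 490 nm. Percent of control = Ab treated/Ab control × 100 (n = 3). IC50 is the concentration cutting absorbance by 50%, taken from the linear portion of the curve.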

Data set [7] has as its system RAW264.7. As to the kind of experiment: Antiinflammatory activity in mouse RAW264.7 cells assessed as inhibition of LPS-induced COX-2 expression incubated for 2 hrs prior to LPS challenge measured after 24 hrs by Western blot analysis. The class given is functional, cell-based. A digest of the protocol:
as §1

The subject of data set [8] is RAW264.7. As to the kind of experiment: Antiinflammatory activity in mouse RAW264.7 cells assessed as inhibition of LPS-induced MMP-9 expression incubated for 2 hrs prior to LPS challenge measured after 24 hrs by gelatin zymographic analysis. The format is functional, cell-based. A digest of the protocol: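 Cells plated 16–18 h, then treated with LPS 0.1 µg/ml plus compound (0.5, 1.0, 2.0 µM). Medium collected at 24 h and concentrated. Run on 7.5% acrylamide gel containing 2 mg/ml gelatin. Gel renatured in Triton X-100, then buffer overnight at 37 °C, developed 16–18 h in Tris pH 7.5/NaCl/CaCl2. Coomassie stain. MMP-9 band scanned, expressed as % of control.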

The subject of data set [9] is RAW264.7. As to the kind of experiment: Antiinflammatory activity in mouse RAW264.7 cells assessed as downregulation of LPS-induced iNOS mRNA expression incubated for 2 hrs prior to LPS challenge measured after 9 hrs by RT-PCR analysis. The class given is functional, cell-based. In outline:
(§3)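 Cells at 5 × 10^5/well, pretreated 2 h, then LPS 0.1 µg/mL for 9 h. Total RNA isolated with Trizol. 1 µg RNA reverse-transcribed with oligo dT primers. Amplicons run on 3% agarose gel, band intensity normalized to GAPDH. Means + S.D. of 3 experiments in triplicate.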

The subject of data set [10] is RAW264.7. As to the kind of experiment: Antiinflammatory activity in mouse RAW264.7 cells assessed as downregulation of LPS-induced iNOS mRNA expression at 2 uM incubated for 2 hrs prior to LPS challenge measured after 9 hrs by RT-PCR analysis. The format is functional, cell-based. A digest of the protocol: as §3
Data set [11] deals with RAW264.7. As to the kind of experiment: Antiinflammatory activity in mouse RAW264.7 cells assessed as inhibition of LPS-induced COX-2 expression at 0.5 to 2 uM incubated for 2 hrs prior to LPS challenge measured after 24 hrs by Western blot analysis. The class given is functional, cell-based. In outline:
as §1

Data set [12] relates to RAW264.7. As to the kind of experiment: Antiinflammatory activity in mouse RAW264.7 cells assessed as inhibition of LPS-induced iNOS expression at 0.5 to 2 uM incubated for 2 hrs prior to LPS challenge measured after 24 hrs by Western blot analysis. The class given is functional, cell-based. A digest of the protocol: as §1
The test system of data set [13] is RAW264.7. The experiment in a line: Antiinflammatory activity in mouse RAW264.7 cells assessed as inhibition of LPS-induced iNOS expression at 0.5 uM incubated for 2 hrs prior to LPS challenge measured after 24 hrs by Western blot analysis. The format is functional, cell-based. A digest of the protocol:
as §1

For data set [14], the system named is RAW264.7. The experiment in a line: Antiinflammatory activity in mouse RAW264.7 cells assessed as inhibition of LPS-induced COX-2 expression at 0.5 uM incubated for 2 hrs prior to LPS challenge measured after 24 hrs by Western blot analysis. The class given is functional, cell-based. In outline:
as §1

In data set [15] the target is Transcription factor p65 (Mus musculus) (UniProt Q04207). As to the kind of experiment: Inhibition of NFkappaB p65 nuclear translocation in mouse RAW264.7 cells after 24 hrs by DAPI staining-based laser confocal immunofluorescent microscopic analysis. The class given is cell-based. In outline:
(§4)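 Cells grown on glass coverslips 24 h, then given LPS 0.1 µg/mL and/or compound 0.5 µM. Fixed in 4% paraformaldehyde, permeabilized with 0.2% Triton X-100. Anti-p65 antibody applied 24 h, then Alexa 568 secondary 1 h. Nuclei stained with DAPI. Imaged by confocal microscopy.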

For data set [16], the system named is RAW264.7. As to the kind of experiment: Antiinflammatory activity in mouse RAW264.7 cells assessed as inhibition of LPS-induced PGE2 production. The class given is functional, cell-based.
For data set [17], the target named is Transcription factor p65 (Mus musculus) (UniProt Q04207). The experiment in a line: Inhibition of NFkappaB p65 nuclear translocation in LPS-stimulated mouse RAW264.7 cells after 24 hrs by DAPI staining-based laser confocal immunofluorescent microscopic analysis. The format is cell-based. A digest of the protocol:
as §4

The target in data set [18] is T1, MAP kinase p38 (Mus musculus). As to the kind of experiment: Inhibition of p38 MAPK phosphorylation in mouse RAW264.7 cells at 0.5 to 2 uM by Western blot analysis. The class given is cell-based. A digest of the protocol: as §2

Calls of active or inactive are those of the source. The rule behind the calls is not given here.

The values that follow come from ChEMBL document CHEMBL2390938, “Synthesis and anti-inflammatory evaluations of β-lapachone derivatives” (Bioorg Med Chem, 2013).

As usually defined, the IC50 is the concentration that inhibits the measured activity by half.

Sequence of Transcription factor p65 (Mus musculus) (Q04207 whole entry): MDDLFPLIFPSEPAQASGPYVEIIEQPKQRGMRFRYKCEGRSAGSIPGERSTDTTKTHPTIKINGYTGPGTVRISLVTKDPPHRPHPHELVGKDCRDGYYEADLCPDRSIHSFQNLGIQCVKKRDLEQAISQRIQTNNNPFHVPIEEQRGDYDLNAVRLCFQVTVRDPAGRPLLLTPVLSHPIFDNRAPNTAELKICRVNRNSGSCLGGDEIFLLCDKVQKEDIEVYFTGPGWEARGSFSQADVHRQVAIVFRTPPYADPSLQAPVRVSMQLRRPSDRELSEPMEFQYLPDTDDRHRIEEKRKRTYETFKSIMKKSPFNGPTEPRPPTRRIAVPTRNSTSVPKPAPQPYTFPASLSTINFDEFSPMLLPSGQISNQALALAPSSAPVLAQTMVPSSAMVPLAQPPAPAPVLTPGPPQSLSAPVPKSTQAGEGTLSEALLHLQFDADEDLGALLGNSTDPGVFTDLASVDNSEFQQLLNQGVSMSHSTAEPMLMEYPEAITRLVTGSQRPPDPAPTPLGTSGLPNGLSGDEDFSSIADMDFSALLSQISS

Take `CC1(C)CCC2=C(O1)c1ccccc1C(=O)C2=O` [LAPACHONE]: the Activity entry in data set [1] is “Not Active”; in the data set on RAW264.7 [5], “Dose-dependent effect”; in the data set on RAW264.7 [9] it was “Dose-dependent effect”. Further, the inhibition entry (in the data set on RAW264.7 [2]; in data set [4]; in the data set with RAW264.7 [7]; in the data set on RAW264.7 [8]) was “Dose-dependent effect” throughout. Moreover, the IC50 in the data set on RAW264.7 [3] turned out to be 470 nM; in the data set on RAW264.7 [6], 4060 nM.

Regarding `COc1ccc(NC2=CC(=O)C(=O)c3ccccc32)cc1`, the IC50 in the data set with RAW264.7 [3] came to 810 nM; in the data set on RAW264.7 [6] it was 1840 nM.

Take `CC(=N)NCc1cccc(CN)c1` [1400W]: the Activity entry in data set [1] was “Not Active”. The result with RAW264.7 [10] was Active. The inhibition entry in the data set on RAW264.7 [11] and in the data set on RAW264.7 [12] was “Active” throughout. The 50% inhibitory concentration (IC50) in the data set on RAW264.7 [3] came to 200 nM; in the data set on RAW264.7 [6], 47500 nM.

As for `COc1ccc(OC2=CC(=O)/C(=N\O)c3ccccc32)cc1`, the inhibition result in the data set on RAW264.7 [13] and in the data set on RAW264.7 [14] was “Active” throughout. Further, in data set [1], the Activity entry is reported as “Not Active”. Besides, the IC50 in the data set with RAW264.7 [3] was determined as 1290 nM; in the data set with RAW264.7 [6], 20600 nM.

For the compound `Nc1ncnc2c1ncn2[C@@H]1O[C@H](CO)C[C@H]1O`, in data set [15], the inhibition entry was “Active”.

On to `COc1ccc(NC2=CC(=O)/C(=N\O)c3ccccc32)cc1`, for which the IC50 in the data set on RAW264.7 [3] is 870 nM; in the data set on RAW264.7 [6], 4690 nM.

In the case of `COc1ccc(-c2nc3c4ccoc4c4ccccc4c3[nH]2)cc1`, the IC50 with RAW264.7 [16] is 47 nM.

As for `COc1ccc(OC2=CC(=O)C(=O)c3ccccc32)cc1`, in data set [17], the inhibition entry is “Active”. The inhibition entry in data set [18] was “inactive”. Also, the values for the Activity entry (in [1]; in the data set on RAW264.7 [5]; with RAW264.7 [9]) were “Not Active”, “Dose-dependent effect” and “Dose-dependent effect”, respectively. The inhibition entry (in the data set with RAW264.7 [2]; in data set [4]; in the data set on RAW264.7 [7]; in the data set with RAW264.7 [8]) was “Dose-dependent effect” throughout. In addition, the IC50 in the data set on RAW264.7 [3] was 740 nM; in the data set on RAW264.7 [6], 31700 nM.

Take `O=C1C=C(Oc2ccccc2)c2ccccc2C1=O`: the inhibition result in the data set with RAW264.7 [13] and in the data set with RAW264.7 [14] was “Active” each time. Further, the Activity result in data set [1] is “Not Active”. The IC50 came to 850 nM with RAW264.7 [3] and 28500 nM with RAW264.7 [6].

For `O=C1C=C(Nc2ccccc2)c2ccccc2/C1=N/O`, the IC50 in the data set on RAW264.7 [3] came out at 630 nM; with RAW264.7 [6], 1670 nM.
